Experimental data as given in ChEMBL document CHEMBL3580655, “Identification of a Potent Inhibitor of CREB-Mediated Gene Transcription with Efficacious in Vivo Anticancer Activity” (J Med Chem, 2015).
The source made the active and inactive calls. No cut-off for these calls is given here.

Columns and labels:
MCF7 = assay: Antiproliferative activity against human MCF7 cells assessed as inhibition of cell growth after 72 hrs by MTT assay; format: functional; settings: MCF7, 72 h
Procedure, shortened: (§1)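 Cells seeded, allowed to attach overnight, then exposed to a range of concentrations for 72 h. MTT 0.5 mg/mL in complete medium, 3 h at 37 °C, formazan dissolved in DMSO, absorbance 570 nm. Percent growth = 100×(treated−time-zero)/(medium control−time-zero). GI50 from nonlinear regression of the growth–concentration curve. Mean ± SD of at least two independent experiments in duplicate; highest concentration 100 μM.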

MDA-MB-468 = assay: Antiproliferative activity against human MDA-MB-468 cells assessed as inhibition of cell growth after 72 hrs by MTT assay; format: functional; settings: MDA-MB-468, 72 h; procedure, shortened: as §1
A549 = assay: Antiproliferative activity against human A549 cells assessed as inhibition of cell growth after 72 hrs by MTT assay; format: functional; settings: A549, 72 h; procedure, shortened: as §1
MDA-MB-231 = assay: Antiproliferative activity against human MDA-MB-231 cells assessed as inhibition of cell growth after 72 hrs by MTT assay; format: functional; settings: MDA-MB-231, 72 h; procedure, shortened: as §1
[1] = Inhibition of CREB-mediated gene transcription in human HEK293T cells transfected with pCRE-RLuc by renilla luciferase reporter assay; format: cell-based; settings: HEK-293T
HEK-293T = assay: Inhibition of CREB-mediated gene transcription in human HEK293T cells assessed as inhibition of forskolin-stimulated Nurr1/NR4A2 transcription at 1000 nM after 1 hr by qRT-PCT analysis; format: cell-based
Procedure, shortened: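 HEK 293T cells exposed to a range of compound concentrations for 1 h, then DMSO or forskolin (10 μM) for 45 min. Nurr1/NR4A2 transcript level measured by qRT-PCR as relative mRNA.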

[2] = target: Cellular tumor antigen p53 (Homo sapiens) (UniProt P04637); assay: Inhibition of P53 (unknown origin) transfected in human HEK293T cells assessed as inhibition of forskolin-stimulated gene transcription at > 1 uM after 30 mins by CRE-RLuc complementation assay; format: cell-based; settings: HEK-293T
Procedure, shortened: (§2)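 HEK 293T cells transfected with the relevant plasmid combinations (VP16-CREB: VP16 activation domain fused to full-length CREB; or p53), then exposed to a range of concentrations before Renilla luciferase measurement. Activity normalized to protein concentration, expressed as RLU/μg protein.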

[3] = target: Cellular tumor antigen p53 (Homo sapiens) (UniProt P04637); assay: Inhibition of P53 (unknown origin) transfected in human HEK293T cells assessed as inhibition of forskolin-stimulated gene transcription after 30 mins by CRE-RLuc complementation assay; format: cell-based; settings: HEK-293T; procedure, shortened: as §2

Chain of Cellular tumor antigen p53 (Homo sapiens) (P04637 whole entry, looked up, the tested form may be a part): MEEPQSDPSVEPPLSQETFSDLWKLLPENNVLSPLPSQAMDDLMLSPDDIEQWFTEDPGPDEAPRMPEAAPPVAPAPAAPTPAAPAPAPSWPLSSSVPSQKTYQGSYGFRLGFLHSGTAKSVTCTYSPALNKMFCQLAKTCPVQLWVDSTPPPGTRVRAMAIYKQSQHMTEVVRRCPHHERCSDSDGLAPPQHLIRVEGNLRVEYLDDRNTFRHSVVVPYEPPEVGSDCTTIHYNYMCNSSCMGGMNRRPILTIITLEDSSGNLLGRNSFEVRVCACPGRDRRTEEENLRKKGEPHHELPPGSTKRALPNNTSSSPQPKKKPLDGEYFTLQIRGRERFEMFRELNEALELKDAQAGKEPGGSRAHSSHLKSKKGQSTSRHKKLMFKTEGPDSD

Structure (SMILES)	GI50 (MCF7) [nM]	GI50 (MDA-MB-468) [nM]	GI50 (A549) [nM]	GI50 (MDA-MB-231) [nM]	IC50 [1] [nM]	inhibition [2]	inhibition [3]	inhibition (HEK-293T)
O=C(NCCCOc1cc2ccccc2cc1C(=O)Nc1ccc(Cl)cc1O)c1cc2ccccc2cc1OCCCN1CCOCC1	> 100000	13700	> 100000	> 100000	> 50000	–	–	–
NCCCOc1ccccc1C(=O)NCCCOc1cc2ccccc2cc1C(=O)Nc1ccc(Cl)cc1O	2660	2320	2320	5820	5300	–	–	–
NCCCOc1cc2ccccc2cc1C(=O)NCCCOc1ccccc1C(=O)Nc1ccc(Cl)cc1O	2300	1820	2440	4610	10000	–	–	–
NCCCOc1cc2ccccc2cc1C(=O)NCCOc1cc2ccccc2cc1C(=O)Nc1ccc(Cl)cc1O	–	–	–	–	–	Active	inactive	–
O=C(NCCCOc1cc2ccccc2cc1C(=O)Nc1ccc(Cl)cc1O)c1cc2ccccc2cc1OCCCO	29000	10200	39200	82700	7300	–	–	–

More lines, in order of falling GI50 (MCF7), values ahead:

GI50 (MCF7) [nM]	GI50 (MDA-MB-468) [nM]	GI50 (A549) [nM]	GI50 (MDA-MB-231) [nM]	IC50 [1] [nM]	inhibition [2]	inhibition [3]	Structure (SMILES)	inhibition (HEK-293T)
1890	1850	2170	2710	5230	–	–	NCCOc1cc2ccccc2cc1C(=O)NCCCOc1cc2ccccc2cc1C(=O)Nc1ccc(Cl)cc1O	–
1720	1620	950	1000	4690	–	–	NCCCOc1cc2ccccc2cc1C(=O)NCCCOc1cc2ccccc2cc1C(=O)Nc1ccc(Cl)cc1	–
1650	200	260	260	18500	–	–	CNCCCOc1cc2ccccc2cc1C(=O)NCCCOc1cc2ccccc2cc1C(=O)Nc1ccc(Cl)cc1O	–
810	250	1160	1210	300	–	–	NCCOc1cc2ccccc2cc1C(=O)NCCOc1cc2ccccc2cc1C(=O)Nc1ccc(Cl)cc1O	–
140	220	290	370	–	–	–	NCCCOc1cc2ccccc2cc1C(=O)NCCCOc1cc2ccccc2cc1C(=O)Nc1ccc(Cl)cc1O	Active
